Laboratory results from ChEMBL document CHEMBL4689842, “EUbOPEN Chemogenomics Library wave 1” (2021).
Where “and” joins values, the source holds several entries; their conditions need not be identical. Equal values may be shown once.

System: Fibroblast
Experiment: Multiplex assay against human fibroblast
Type: toxicity, cell-based
How it was run: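 Hoechst33342, BioTracker Green Microtubule Cytoskeleton Dye, MitoTracker Red and Annexin V Alexa Fluor 680 were added to live cells at seeding, and imaging on a CQ1 microscope at 37°C and 5% CO2 followed compound addition. Gating by CellPathfinder machine learning separated cells into Hoechst high-intensity objects or normal cells, then normal cells into healthy, pyknosed or fragmented nuclei, then pyknosed cells into mitotic or apoptotic. Per cents of healthy-nucleus cells are reported for the tubulin, mitochondrial-mass and membrane-permeability phenotypes.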

[1] = 12 h, 1 µM, compound concentration 1 uM, replicate 1
[2] = 12 h, 1 µM, compound concentration 1 uM, replicate 2
[3] = 12 h, 10 µM, compound concentration 10 uM, replicate 1
[4] = 12 h, 10 µM, compound concentration 10 uM, replicate 2
[5] = 24 h, 1 µM, compound concentration 1 uM, replicate 1
[6] = 24 h, 1 µM, compound concentration 1 uM, replicate 2
[7] = 24 h, 10 µM, compound concentration 10 uM, replicate 1
[8] = 24 h, 10 µM, compound concentration 10 uM, replicate 2
[9] = 48 h, 1 µM, compound concentration 1 uM, replicate 1
[10] = 48 h, 1 µM, compound concentration 1 uM, replicate 2
[11] = 48 h, 10 µM, compound concentration 10 uM, replicate 1
[12] = 48 h, 10 µM, compound concentration 10 uM, replicate 2

## CCn1c(=O)c(-c2ccc(-c3cncs3)cc2Cl)cc2cnc(Nc3ccc(N4CCN(C)CC4)cc3)nc21
[1]
  Population Apoptotic (%): 53%
  Population Fragmented Nuclei (%): 26%
  Population Healthy Nuclei (%): 37%
  Population Hoechst High Intensity Objects (%): 17%
  Population Membrane Permeable-Phenotype (%): 15%
  Population Mitochondria Different-Phenotype (%): 0%
  Population Mitotic Cells (%): 46%
  Population Normal (%): 82%
  Population Pyknosed Nuclei (%): 35%
  Population Tubulin-Different-Phenotype (%): 36%
  Total Cell Count: 108
[2]
  Population Apoptotic (%): 75%
  Population Fragmented Nuclei (%): 9%
  Population Healthy Nuclei (%): 78%
  Population Hoechst High Intensity Objects (%): 7%
  Population Membrane Permeable-Phenotype (%): 3%
  Population Mitochondria Different-Phenotype (%): 17%
  Population Mitotic Cells (%): 25%
  Population Normal (%): 92%
  Population Pyknosed Nuclei (%): 11%
  Population Tubulin-Different-Phenotype (%): 19%
  Total Cell Count: 76
[3]
  Population Apoptotic (%): 58%
  Population Fragmented Nuclei (%): 45%
  Population Healthy Nuclei (%): 9%
  Population Hoechst High Intensity Objects (%): 46%
  Population Membrane Permeable-Phenotype (%): 41%
  Population Mitochondria Different-Phenotype (%): 8%
  Population Mitotic Cells (%): 41%
  Population Normal (%): 53%
  Population Pyknosed Nuclei (%): 44%
  Population Tubulin-Different-Phenotype (%): 50%
  Total Cell Count: 230
[4]
  Population Apoptotic (%): 11%
  Population Fragmented Nuclei (%): 8%
  Population Healthy Nuclei (%): 79%
  Population Hoechst High Intensity Objects (%): 4%
  Population Membrane Permeable-Phenotype (%): 5%
  Population Mitochondria Different-Phenotype (%): 29%
  Population Mitotic Cells (%): 88%
  Population Normal (%): 96%
  Population Pyknosed Nuclei (%): 12%
  Population Tubulin-Different-Phenotype (%): 15%
  Total Cell Count: 77
[5]
  Population Apoptotic (%): 58%
  Population Fragmented Nuclei (%): 26%
  Population Healthy Nuclei (%): 47%
  Population Hoechst High Intensity Objects (%): 16%
  Population Membrane Permeable-Phenotype (%): 31%
  Population Mitochondria Different-Phenotype (%): 0%
  Population Mitotic Cells (%): 41%
  Population Normal (%): 83%
  Population Pyknosed Nuclei (%): 25%
  Population Tubulin-Different-Phenotype (%): 40%
  Total Cell Count: 111
[6]
  Population Apoptotic (%): 46%
  Population Fragmented Nuclei (%): 15%
  Population Healthy Nuclei (%): 68%
  Population Hoechst High Intensity Objects (%): 4%
  Population Membrane Permeable-Phenotype (%): 1%
  Population Mitochondria Different-Phenotype (%): 5%
  Population Mitotic Cells (%): 53%
  Population Normal (%): 95%
  Population Pyknosed Nuclei (%): 16%
  Population Tubulin-Different-Phenotype (%): 20%
  Total Cell Count: 74
[7]
  Population Apoptotic (%): 85%
  Population Fragmented Nuclei (%): 44%
  Population Healthy Nuclei (%): 6%
  Population Hoechst High Intensity Objects (%): 53%
  Population Membrane Permeable-Phenotype (%): 22%
  Population Mitochondria Different-Phenotype (%): 0%
  Population Mitotic Cells (%): 15%
  Population Normal (%): 46%
  Population Pyknosed Nuclei (%): 48%
  Population Tubulin-Different-Phenotype (%): 27%
  Total Cell Count: 615
[8]
  Population Apoptotic (%): 27%
  Population Fragmented Nuclei (%): 14%
  Population Healthy Nuclei (%): 71%
  Population Hoechst High Intensity Objects (%): 3%
  Population Membrane Permeable-Phenotype (%): 7%
  Population Mitochondria Different-Phenotype (%): 23%
  Population Mitotic Cells (%): 72%
  Population Normal (%): 96%
  Population Pyknosed Nuclei (%): 14%
  Population Tubulin-Different-Phenotype (%): 8%
  Total Cell Count: 83
[9]
  Population Apoptotic (%): 52%
  Population Fragmented Nuclei (%): 36%
  Population Healthy Nuclei (%): 39%
  Population Hoechst High Intensity Objects (%): 10%
  Population Membrane Permeable-Phenotype (%): 35%
  Population Mitochondria Different-Phenotype (%): 2%
  Population Mitotic Cells (%): 47%
  Population Normal (%): 89%
  Population Pyknosed Nuclei (%): 24%
  Population Tubulin-Different-Phenotype (%): 32%
  Total Cell Count: 105
[10]
  Population Apoptotic (%): 0%
  Population Fragmented Nuclei (%): 24%
  Population Healthy Nuclei (%): 75%
  Population Membrane Permeable-Phenotype (%): 5%
  Population Mitochondria Different-Phenotype (%): 6%
  Population Mitotic Cells (%): 0%
  Population Pyknosed Nuclei (%): 0%
  Population Tubulin-Different-Phenotype (%): 20%
  Total Cell Count: 88
[11]
  Population Apoptotic (%): 92%
  Population Fragmented Nuclei (%): 44%
  Population Healthy Nuclei (%): 5%
  Population Hoechst High Intensity Objects (%): 59%
  Population Membrane Permeable-Phenotype (%): 24%
  Population Mitochondria Different-Phenotype (%): 0%
  Population Mitotic Cells (%): 7%
  Population Normal (%): 40%
  Population Pyknosed Nuclei (%): 50%
  Population Tubulin-Different-Phenotype (%): 10%
  Total Cell Count: 1270
[12]
  Population Apoptotic (%): 100%
  Population Fragmented Nuclei (%): 43%
  Population Healthy Nuclei (%): 55%
  Population Hoechst High Intensity Objects (%): 11%
  Population Membrane Permeable-Phenotype (%): 10%
  Population Mitochondria Different-Phenotype (%): 4%
  Population Mitotic Cells (%): 0%
  Population Normal (%): 88%
  Population Pyknosed Nuclei (%): 0%
  Population Tubulin-Different-Phenotype (%): 52%
  Total Cell Count: 139

## C[C@H]1Oc2cc(cnc2N)-c2c(nn(C)c2C#N)CN(C)C(=O)c2ccc(F)cc21 [LORLATINIB]
[1]
  Population Apoptotic (%): 60% and 68%
  Population Fragmented Nuclei (%): 26% and 17%
  Population Healthy Nuclei (%): 55% and 68%
  Population Hoechst High Intensity Objects (%): 19% and 8%
  Population Membrane Permeable-Phenotype (%): 20% and 11%
  Population Mitochondria Different-Phenotype (%): 7% and 4%
  Population Mitotic Cells (%): 40% and 31%
  Population Normal (%): 80% and 91%
  Population Pyknosed Nuclei (%): 17% and 14%
  Total Cell Count: 210 and 172
[2]
  Population Apoptotic (%): 42% and 64%
  Population Fragmented Nuclei (%): 63% and 54%
  Population Healthy Nuclei (%): 25% and 15%
  Population Hoechst High Intensity Objects (%): 34% and 31%
  Population Membrane Permeable-Phenotype (%): 33% and 28%
  Population Mitotic Cells (%): 57% and 35%
  Population Normal (%): 65% and 68%
  Population Pyknosed Nuclei (%): 11% and 30%
  Population Tubulin-Different-Phenotype (%): 40% and 57%
  Total Cell Count: 91 and 67
[5]
  Population Apoptotic (%): 55% and 64%
  Population Fragmented Nuclei (%): 22% and 24%
  Population Healthy Nuclei (%): 56% and 66%
  Population Hoechst High Intensity Objects (%): 14% and 12%
  Population Membrane Permeable-Phenotype (%): 15% and 6%
  Population Mitotic Cells (%): 44% and 35%
  Population Normal (%): 85% and 87%
  Population Pyknosed Nuclei (%): 21%
  Total Cell Count: 201 and 190
[6]
  Population Apoptotic (%): 57% and 40%
  Population Fragmented Nuclei (%): 55% and 65%
  Population Hoechst High Intensity Objects (%): 36% and 33%
  Population Membrane Permeable-Phenotype (%): 33% and 20%
  Population Mitochondria Different-Phenotype (%): 0% and 13%
  Population Mitotic Cells (%): 42% and 60%
  Population Normal (%): 63% and 66%
  Population Tubulin-Different-Phenotype (%): 33% and 26%
  Total Cell Count: 60 and 87
